Test results reported in ChEMBL document CHEMBL4765423, “Antikinetoplastid SAR study in 3-nitroimidazopyridine series: Identification of a novel non-genotoxic and potent anti-T. b. brucei hit-compound with improved pharmacokinetic properties” (Eur J Med Chem, 2020).

Tests used:
[1] = Aqueous solubility of compound; format: physicochemical; settings: buffer
[2] = Cytotoxicity against human HepG2 cells assessed as reduction in cell viability after 72 hrs by MTT assay; format: cell-based
Method in brief: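 MTT was applied at 0.5 mg/mL for 2 h, formazan was dissolved in DMSO, and absorbance read at 570 nm with a 630 nm reference. Doxorubicin was the positive control. CC50 was taken from the dose-response curve, as the mean of three experiments.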

[3] = Selectivity index, ratio of CC50 for human HepG2 cells to EC50 for antileishmanial activity against Leishmania infantum MHOM/MA/67/ITMAP-263 axenic amastigotes; format: toxicity; settings: read-out: Ratio CC50/EC50
[4] = Microsomal stability in CD-1 mouse liver microsomes assessed as half life in presence of NADP measured up to 40 mins by LC-MS analysis; format: ADME, Microsome
Method in brief: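 Compound was incubated in duplicate with female CD-1 mouse microsomes at 37 °C in 50 mM phosphate, pH 7.4. An NADP-regenerating system was present (MgCl₂ 5 mM, NADP 1 mM, G6PDH 0.4 U/mL, G6P 5 mM).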

[5] = Selectivity index, ratio of CC50 for human HepG2 cells to EC50 for Trypanosoma brucei brucei trypomastigotes AnTat 1.9; format: toxicity; settings: read-out: Ratio CC50/EC50
[6] = Selectivity index, ratio of CC50 for human HepG2 cells to EC50 for antileishmanial activity against Leishmania donovani MHOM/IN/00/DEVI promastigotes; format: toxicity; settings: read-out: Ratio CC50/EC50
Leishmania donovani = assay: Antileishmanial activity against Leishmania donovani MHOM/IN/00/DEVI promastigotes assessed as inhibition of parasitic metabolic activity measured after 72 hrs by MTT assay; format: functional, organism-based
Method in brief: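 Log-phase promastigotes at 10⁶/mL were grown in Schneider's medium with 20% FCS at 27 °C. Compound was added from DMSO stock (final <0.5% v/v), in duplicate, for 72 h. Metabolic activity was read by MTT (4 h, 27 °C) and absorbance at 570 nm. EC50 came from non-linear dose-response regression, as the mean of ≥3 independent experiments.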

[7] = test system: Trypanosoma brucei brucei; assay: Antitrypanosomal activity against bloodstream form Trypanosoma brucei brucei AnTat 1.9 trypomastigotes assessed as reduction in parasite viability incubated for 69 hrs by Alamar Blue dye based assay; format: functional, organism-based; settings: AnTat 1.9, 69 h
Method in brief: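 BSF parasites were cultured in MEM/Baltz medium with 20% heat-inactivated horse serum, mercaptoethanol, L-cysteine and bathocuproine, at 37 °C and 5% CO₂. Cells were seeded at 2000 parasites/100 µL with compound from DMSO, in duplicate, for 69 h. Alamar Blue was added for 5 h and fluorescence read (ex 530/em 590 nm). EC50 came from non-linear regression over three independent experiments.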

Albumin = Albumin (Homo sapiens, UniProt P02768); assay: Binding affinity to human albumin incubated for 4 hrs by LC-MS analysis; format: ADME; settings: read-out: PB (converted)
Chain of Albumin (P02768 whole entry): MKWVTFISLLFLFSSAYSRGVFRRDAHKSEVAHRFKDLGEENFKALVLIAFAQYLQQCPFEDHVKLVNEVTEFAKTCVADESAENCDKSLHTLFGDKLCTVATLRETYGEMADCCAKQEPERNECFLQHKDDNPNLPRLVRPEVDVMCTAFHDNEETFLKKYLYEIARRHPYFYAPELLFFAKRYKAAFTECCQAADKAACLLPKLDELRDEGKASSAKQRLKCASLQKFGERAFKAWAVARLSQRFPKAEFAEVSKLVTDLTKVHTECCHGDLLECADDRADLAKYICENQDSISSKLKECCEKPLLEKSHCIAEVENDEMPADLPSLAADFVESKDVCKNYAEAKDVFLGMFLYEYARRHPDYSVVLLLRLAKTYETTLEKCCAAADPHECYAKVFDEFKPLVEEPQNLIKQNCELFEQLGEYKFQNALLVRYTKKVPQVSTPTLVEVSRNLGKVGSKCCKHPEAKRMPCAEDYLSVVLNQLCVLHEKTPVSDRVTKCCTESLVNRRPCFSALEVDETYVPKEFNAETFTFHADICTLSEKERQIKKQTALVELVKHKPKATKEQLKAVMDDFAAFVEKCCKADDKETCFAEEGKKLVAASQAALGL

Leishmania infantum = assay: Antileishmanial activity against Leishmania infantum MHOM/MA/67/ITMAP-263 axenic amastigotes assessed as inhibition of parasitic metabolic activity incubated for 48 hrs by steady Glow reagent based luminescence assay; format: functional, organism-based; settings: MHOM/MA/67/ITMAP-263, 48 h
Method in brief: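 Luciferase-expressing promastigotes were acidified (pH 5.4, 24 h, 24 °C) and then held 24 h at 37 °C to give axenic amastigotes. These were used at 2×10⁶/mL with compound (DMSO <0.5%), in duplicate, for 48 h at 37 °C. Luciferase luminescence was read. EC50 came from non-linear regression, as the mean of three independent experiments.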

[8] = Electrochemical behavior of the compound assessed as redox potential corrected toward normal hydrogen electrode by cyclic voltammetry

| SMILES | solubility [1] | half-life [4] [min] | EC50 [7] [µM] | fraction unbound at 4 h (Albumin) | EC50 (Leishmania infantum) [µM] | Activity [8] [V] | CC50 at 72 h [2] [µM] | selectivity ratio [3] | selectivity ratio [5] | selectivity ratio [6] | EC50 (Leishmania donovani) [µM] |
| --- | --- | --- | --- | --- | --- | --- | --- | --- | --- | --- | --- |
| O=[N+]([O-])c1c(CS(=O)(=O)c2cccnc2)nc2c(Br)cc(Cl)cn12 | Soluble | 27 | 0.025 | 0.13 | 77.8 | – | > 62.5 | > 0.8 | > 2500 | > 78 | 0.8 |
| Cc1nc2c(Sc3ccc(Cl)cc3)cc(Cl)cn2c1[N+](=O)[O-] | – | – | – | – | – | -0.79 | > 7.8 | – | – | – | > 12.5 |
| O=[N+]([O-])c1c(CS(=O)(=O)C2CCCCC2)nc2c(Br)cc(Cl)cn12 | – | – | 0.5 | – | > 100 | – | > 15.6 | – | > 31.2 | > 17.3 | 0.9 |
| Cc1cc(Sc2ccc(Cl)cc2)c2nc(CS(=O)(=O)c3ccccc3)c([N+](=O)[O-])n2c1 | – | – | 1.8 | – | 5 | -0.76 | > 62.5 | 12.5 | > 34.7 | > 24 | 2.6 |
| C[C@@H]1[C@H](O)[C@@H](C)/C=C/C=C/C=C/C=C/C=C/C=C/C=C/[C@H](O[C@@H]2O[C@H](C)[C@@H](O)[C@H](N)[C@@H]2O)C[C@@H]2O[C@](O)(C[C@@H](O)C[C@@H](O)[C@H](O)CC[C@@H](O)C[C@@H](O)CC(=O)O[C@H]1C)C[C@H](O)[C@H]2C(=O)O [AMPHOTERICIN B] | – | – | – | – | 0.06 | – | – | – | – | – | – |
| O=[N+]([O-])c1c(CS(=O)(=O)c2ccccc2)nc2c(Br)cc(C(F)(F)F)cn12 | – | – | 4 | – | > 3.1 | -0.6 | > 15.6 | – | > 3.9 | > 2.5 | 6.2 |
| CS(=O)(=O)Cc1nc2c(Sc3ccc(Cl)cc3)cc(Cl)cn2c1[N+](=O)[O-] | – | 12 | 0.067 | 0.011 | 10.3 | – | > 31.2 | > 3 | > 466 | > 26 | 1.2 |
| O=[N+]([O-])c1c(CS(=O)(=O)c2ccccc2)nc2c(Nc3ccccc3)cc(Cl)cn12 | Insoluble | – | – | – | – | -0.69 | > 3.9 | – | – | – | – |
| COc1ccc(Nc2cc(Cl)cn3c([N+](=O)[O-])c(CS(=O)(=O)c4ccccc4)nc23)cc1 | Insoluble | – | – | – | – | – | > 3.9 | – | – | – | – |
| O=[N+]([O-])c1c(CSc2ccccc2)nc2c(Sc3ccc(Cl)cc3)cc(Cl)cn12 | – | – | > 50 | – | – | -0.72 | > 15.6 | – | – | > 2.1 | 7.4 |
| O=[N+]([O-])c1cnc2c(Sc3ccc(Cl)cc3)cc(Cl)cn12 | Insoluble | – | 0.085 | – | – | -0.74 | > 7.8 | – | > 92.8 | > 3.1 | 2.5 |
| O=[N+]([O-])c1c(CS(=O)(=O)c2ccccc2)nc2c(Sc3ccc(Cl)cc3)cc(C(F)(F)F)cn12 | – | – | 0.17 | – | – | -0.58 | > 7.8 | – | > 45.9 | > 4.1 | 1.9 |
| O=[N+]([O-])c1c(CS(=O)(=O)c2ccccc2)nc2c([Se]c3ccc(Cl)cc3)cc(Cl)cn12 | Insoluble | – | 0.3 | – | 0.9 | – | > 7.8 | > 8.7 | > 26 | > 11.1 | 0.7 |
| O=[N+]([O-])c1c(CSc2ccccc2)nc2c(Br)cc(Cl)cn12 | – | – | > 50 | – | 17.8 | -0.7 | > 31.2 | > 1.8 | – | – | > 12.5 |

Second part, led by results:

| solubility [1] | half-life [4] [min] | EC50 [7] [µM] | fraction unbound at 4 h (Albumin) | EC50 (Leishmania infantum) [µM] | Activity [8] [V] | SMILES | CC50 at 72 h [2] [µM] | selectivity ratio [3] | selectivity ratio [5] | selectivity ratio [6] | EC50 (Leishmania donovani) [µM] |
| --- | --- | --- | --- | --- | --- | --- | --- | --- | --- | --- | --- |
| Insoluble | – | – | – | – | – | O=[N+]([O-])c1c(CS(=O)(=O)c2ccccc2)nc2c(Nc3ccc(Cl)cc3)cc(Cl)cn12 | > 3.9 | – | – | – | – |
| Insoluble | – | 2.2 | – | – | – | CSCc1nc2c(Br)cc(Cl)cn2c1[N+](=O)[O-] | > 15.6 | – | > 7.1 | – | – |
| – | – | > 50 | – | 7.9 | – | O=[N+]([O-])c1c(CO)nc2c(Sc3ccc(Cl)cc3)cc(Cl)cn12 | > 15.6 | > 2 | – | > 3.9 | 4 |
| – | – | 0.02 | – | – | – | C[S+]([O-])Cc1nc2c(Br)cc(Cl)cn2c1[N+](=O)[O-] (centres undefined) | 51.4 | – | 2570 | – | – |
| – | – | 1.2 | – | > 3.1 | -0.76 | Cc1cc(Br)c2nc(CS(=O)(=O)c3ccccc3)c([N+](=O)[O-])n2c1 | > 31.2 | – | > 26 | > 5.6 | 5.6 |
| – | – | > 50 | – | 32.1 | – | Cc1nc2c(Br)cc(Cl)cn2c1[N+](=O)[O-] | > 125 | > 3.9 | – | – | > 12.5 |
| – | 12 | – | 0.035 | – | -0.65 | O=[N+]([O-])c1c(CS(=O)(=O)c2ccccc2)nc2c(Br)cc(Cl)cn12 | – | – | – | – | – |
| – | – | 0.4 | – | 15.9 | – | O=[N+]([O-])c1cnc2c(Br)cc(Cl)cn12 | 16.2 | 1 | 40.5 | 1.7 | 9.3 |
| – | – | > 50 | – | 46.3 | – | O=[N+]([O-])c1c(CO)nc2c(Br)cc(Cl)cn12 | > 125 | > 5.4 | – | – | > 12.5 |
| – | – | 7.2 | – | > 100 | – | CS(=O)(=O)Cc1nc2c(Br)cc(Cl)cn2c1N | > 125 | – | – | – | > 12.5 |
| – | – | – | – | – | -0.61 | CC1CS(=O)(=O)CCN1/N=C/c1ccc([N+](=O)[O-])o1 (centres undefined) [NIFURTIMOX] | – | – | – | – | – |
| – | – | – | – | – | -0.83 | CSc1ccc(OCc2ncc([N+](=O)[O-])n2C)cc1 [FEXINIDAZOLE] | – | – | – | – | – |
